# Data as given in paper PMC6349498 (Drug testing and analysis, 2018).
# Like-named read-outs stand apart in the source and are kept apart here.
# Tests used:
# [1] = OT stability in water; assay type: physicochemical; settings: spiked 9.9, 24.8, 154 and 385 ng/mL in water; 10°C; up to 5 days; LCMS
# Method in brief: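 Water was spiked with OT and OT-d5 at final 9.9, 24.8, 154 and 385 ng/mL and held at 10°C for variable times, matching the urine spikes. OT and OT-d5 levels were quantitated by HRAM orbitrap LCMS (positive heated ESI, targeted SIM). Means and standard deviation were reported.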
# [2] = OT stability in human urine; assay type: in vitro ADME; settings: human urine spiked 9.9-385 ng/mL; 10°C; up to 5 days; LCMS
# [3] = OT stability in human serum; assay type: in vitro ADME; settings: added to human serum; 4°C or room temperature (23°C); up to 24 hours; LCMS
# Method in brief: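 OT and OT-d5 were added to human serum and held at room temperature (~23°C) or 4°C for 24 h. Levels were compared with pre-incubation values. Serum (500 µL) was spiked with OT-d5, acidified with 4% phosphoric acid, then C18 SPE-purified. Quantitation was by HRAM orbitrap LCMS in positive heated ESI targeted SIM mode.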
# [4] = assay type: in vivo, human
# Method in brief: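 Healthy male and post-menopausal female volunteers self-dosed intranasally. Male: 100 IU (10 IU/puff, 5 puffs per nostril, alternating), then 20 IU (1 puff per nostril) after one-week washout. Female: 100 IU (50 IU/puff) compounded metered spray. Serum (male), urine and saliva were sampled baseline to 120–240 min and frozen at −80°C. Samples were C18 SPE-extracted with OT-d5 internal standard and analysed by orbitrap targeted SIM (m/z 562.25503); urine was creatinine-adjusted.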
# [5] = plasma from men and non-pregnant women; 60 minute incubation at 37°C; cited from earlier work
# [6] = healthy volunteer, n=1, 100 IU intranasal (OxyLuv), saliva
# [7] = male, human, serum, inhaled or intranasal, 100 IU
Compound,stability in water [1],stability in urine after the initial drop [2],change in level compared to pre-incubation level [3] [%],"time after the peak at which levels decreased to below detection limits ([4]; 2 volunteers, 20 IU or 100 IU intranasal, serum, urine, saliva, summary) [h]","time of peak levels in serum, urine and saliva after each dose ([4]; 2 volunteers, 20 IU or 100 IU intranasal, summary over matrices) [min]","time of elimination of saliva OT to levels below LLOD ([4]; after intranasal OT, saliva, LLOD 10 pg/mL) [h]","time of peak saliva OT level ([4]; healthy volunteer, n=1, 20 IU intranasal (OxyLuv), saliva) [min]","peak saliva OT level [4, 6]","time of peak saliva OT level [4, 6] [min]","time of decrease of serum OT to baseline ([4]; healthy volunteer, n=1, 100 IU intranasal (OxyLuv), serum) [min]","time of peak urine OT excretion ([4]; healthy volunteer, n=1, 100 IU intranasal (OxyLuv), urine) [min]","Cmax [4, 7] [ng/mL]","Tmax [4, 7] [min]",OT degradation in plasma [5]
"CC[C@H](C)[C@@H]1NC(=O)[C@H](Cc2ccc(O)cc2)NC(=O)[C@@H](N)CSSC[C@@H](C(=O)N2CCC[C@H]2C(=O)N[C@@H](CC(C)C)C(=O)NCC(N)=O)NC(=O)[C@H](CC(N)=O)NC(=O)[C@H](CCC(N)=O)NC1=O [OT, Oxytocin]",remained stable,stayed at those low levels,< 15,1 to 2,15 to 30,2 to 3,15,"392,000 pg/mL",15,≤ 60,30,0.08,15,little or no OT degradation
OT-leucyl-d3-glycinamide-d2 [OT-d5],remained stable,stayed at those low levels,< 15,,,,,,,,,,,
